Data as given in ChEMBL document CHEMBL5696442, “Discovery of type II inhibitors of TGFβ-activated kinase 1 (TAK1) and mitogen-activated protein kinase kinase kinase kinase 2 (MAP4K2)” (J Med Chem, 2015).

Legend:
Assay type in all cases: cell-based
[1] = molecular target: T1, Scaffold protein ILK (Homo sapiens) (UniProt Q13418); experiment: Inhibition of ILK Lys1 labeling site in human A-375 cells at 5 uM by KiNativ Profiling analysis relative to control
T1 sequence (whole entry): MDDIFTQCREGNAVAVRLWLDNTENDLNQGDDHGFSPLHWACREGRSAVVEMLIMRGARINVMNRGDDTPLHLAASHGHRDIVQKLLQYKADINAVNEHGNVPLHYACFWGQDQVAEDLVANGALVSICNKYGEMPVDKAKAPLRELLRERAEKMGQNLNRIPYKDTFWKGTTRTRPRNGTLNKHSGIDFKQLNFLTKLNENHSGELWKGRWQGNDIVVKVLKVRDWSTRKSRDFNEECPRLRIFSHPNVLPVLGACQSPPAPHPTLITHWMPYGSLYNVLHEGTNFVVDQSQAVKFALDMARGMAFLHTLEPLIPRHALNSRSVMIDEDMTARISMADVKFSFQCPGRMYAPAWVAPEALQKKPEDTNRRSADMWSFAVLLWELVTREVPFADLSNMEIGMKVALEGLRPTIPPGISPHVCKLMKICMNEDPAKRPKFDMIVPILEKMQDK

[2] = molecular target: Phosphatidylinositol 3-kinase catalytic subunit type 3 (Homo sapiens) (UniProt Q8NEB9); experiment: Inhibition of PIK3C3 ATP labeling site in human A-375 cells at 5 uM by KiNativ Profiling analysis relative to control
[3] = molecular target: T2, Serine/threonine-protein kinase Chk1 (Homo sapiens) (UniProt O14757); experiment: Inhibition of CHK1 Lys2 labeling site harbouring DIKPENLLLDER in human A-375 cells at 0.5 uM by KiNativ Profiling analysis relative to control
T2 sequence (whole entry): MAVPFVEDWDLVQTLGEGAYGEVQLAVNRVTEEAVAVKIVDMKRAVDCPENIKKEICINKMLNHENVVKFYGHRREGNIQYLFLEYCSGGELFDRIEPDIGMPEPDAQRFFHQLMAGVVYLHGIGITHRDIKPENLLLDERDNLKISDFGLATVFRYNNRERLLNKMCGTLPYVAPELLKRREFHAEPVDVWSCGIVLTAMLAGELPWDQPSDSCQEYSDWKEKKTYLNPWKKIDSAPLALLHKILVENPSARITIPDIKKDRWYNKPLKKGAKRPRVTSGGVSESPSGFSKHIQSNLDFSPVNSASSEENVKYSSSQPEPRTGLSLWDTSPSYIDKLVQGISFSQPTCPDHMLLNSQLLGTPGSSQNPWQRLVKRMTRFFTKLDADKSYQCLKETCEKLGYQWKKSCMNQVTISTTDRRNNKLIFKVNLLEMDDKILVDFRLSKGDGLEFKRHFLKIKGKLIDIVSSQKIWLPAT
Summary of the method: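 Live A375 melanoma cells were treated with compound at 5 or 0.5 μM. The cells were then lysed, and the lysates were labeled with a lysine-reactive ATP or ADP-biotin acyl probe (KiNativ). Inhibition is the compound's protection of each kinase labeling-site peptide from probe labeling, relative to untreated control.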

[4] = molecular target: Serine/threonine-protein kinase Nek7 (Homo sapiens) (UniProt Q8TDX7); experiment: Inhibition of NEK7 Lys2 labeling site in human A-375 cells at 0.5 uM by KiNativ Profiling analysis relative to control
[5] = molecular target: T3, Phosphatidylinositol 5-phosphate 4-kinase type-2 gamma (Homo sapiens) (UniProt Q8TBX8); experiment: Inhibition of PIP4K2C ATP labeling site harbouring VKELPTLKDMDFLNK in human A-375 cells at 0.5 uM by KiNativ Profiling analysis relative to control
T3 sequence (whole entry): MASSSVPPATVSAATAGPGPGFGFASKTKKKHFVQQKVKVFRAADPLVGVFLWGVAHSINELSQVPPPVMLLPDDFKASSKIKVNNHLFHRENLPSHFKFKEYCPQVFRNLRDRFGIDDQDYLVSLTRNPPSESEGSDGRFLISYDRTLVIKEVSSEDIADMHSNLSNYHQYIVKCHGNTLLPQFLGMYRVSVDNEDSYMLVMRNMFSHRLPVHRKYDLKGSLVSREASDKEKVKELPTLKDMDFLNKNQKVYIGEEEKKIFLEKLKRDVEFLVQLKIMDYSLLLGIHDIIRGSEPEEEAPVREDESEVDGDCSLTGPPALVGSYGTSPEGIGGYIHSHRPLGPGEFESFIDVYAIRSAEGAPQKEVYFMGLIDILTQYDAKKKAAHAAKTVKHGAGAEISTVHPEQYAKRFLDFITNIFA
Summary of the method: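 Live A375 melanoma cells were treated with compound at 5 or 0.5 μM, then lysed. Lysates were labeled with a lysine-reactive ATP or ADP-biotin probe. Read-out was the compound's protection of kinase labeling sites from probe labeling (KiNativ).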

[6] = molecular target: Serine/threonine-protein kinase WNK1 (Homo sapiens) (UniProt Q9H4A3); experiment: Inhibition of Wnk1 ATP Loop labeling site in human A-375 cells at 0.5 uM by KiNativ Profiling analysis relative to control
[7] = molecular target: Serine/threonine-protein kinase WNK2 (Homo sapiens) (UniProt Q9Y3S1); experiment: Inhibition of Wnk2 Lys2 labeling site in human A-375 cells at 0.5 uM by KiNativ Profiling analysis relative to control
[8] = molecular target: T2, Serine/threonine-protein kinase Chk1 (Homo sapiens); experiment: Inhibition of CHK1 Lys2 labeling site harbouring DIKPENLLLDERDNLK in human A-375 cells at 0.05 uM by KiNativ Profiling analysis relative to control
[9] = molecular target: T4, Mitogen-activated protein kinase kinase kinase 2 (Homo sapiens) (UniProt Q9Y2U5); experiment: Inhibition of MAP3K2 Lys1 labeling site harbouring VYLCYDVDTGRELAVKQVQFDPDSPETSKEVNALECEIQLLK in human A-375 cells at 0.05 uM by KiNativ Profiling analysis relative to control
T4 sequence (whole entry): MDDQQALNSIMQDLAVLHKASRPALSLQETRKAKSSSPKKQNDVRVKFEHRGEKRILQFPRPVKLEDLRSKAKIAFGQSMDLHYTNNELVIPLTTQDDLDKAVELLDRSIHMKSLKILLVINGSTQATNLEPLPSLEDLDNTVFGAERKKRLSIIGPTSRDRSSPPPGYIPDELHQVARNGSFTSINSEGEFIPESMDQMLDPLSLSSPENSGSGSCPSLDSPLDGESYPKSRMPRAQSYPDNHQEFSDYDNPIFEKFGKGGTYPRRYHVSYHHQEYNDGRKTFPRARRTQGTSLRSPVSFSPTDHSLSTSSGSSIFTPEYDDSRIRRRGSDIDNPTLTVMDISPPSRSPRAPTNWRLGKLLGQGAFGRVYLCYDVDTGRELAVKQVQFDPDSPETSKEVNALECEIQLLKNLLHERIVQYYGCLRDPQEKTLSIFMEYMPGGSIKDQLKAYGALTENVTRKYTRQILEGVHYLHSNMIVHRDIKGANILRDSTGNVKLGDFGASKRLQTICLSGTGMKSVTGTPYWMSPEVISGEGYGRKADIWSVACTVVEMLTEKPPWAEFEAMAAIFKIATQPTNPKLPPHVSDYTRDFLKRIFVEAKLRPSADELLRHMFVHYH

Serine/threonine-protein kinase WNK1 (Homo sapiens), sequence (Q9H4A3 whole entry, looked up): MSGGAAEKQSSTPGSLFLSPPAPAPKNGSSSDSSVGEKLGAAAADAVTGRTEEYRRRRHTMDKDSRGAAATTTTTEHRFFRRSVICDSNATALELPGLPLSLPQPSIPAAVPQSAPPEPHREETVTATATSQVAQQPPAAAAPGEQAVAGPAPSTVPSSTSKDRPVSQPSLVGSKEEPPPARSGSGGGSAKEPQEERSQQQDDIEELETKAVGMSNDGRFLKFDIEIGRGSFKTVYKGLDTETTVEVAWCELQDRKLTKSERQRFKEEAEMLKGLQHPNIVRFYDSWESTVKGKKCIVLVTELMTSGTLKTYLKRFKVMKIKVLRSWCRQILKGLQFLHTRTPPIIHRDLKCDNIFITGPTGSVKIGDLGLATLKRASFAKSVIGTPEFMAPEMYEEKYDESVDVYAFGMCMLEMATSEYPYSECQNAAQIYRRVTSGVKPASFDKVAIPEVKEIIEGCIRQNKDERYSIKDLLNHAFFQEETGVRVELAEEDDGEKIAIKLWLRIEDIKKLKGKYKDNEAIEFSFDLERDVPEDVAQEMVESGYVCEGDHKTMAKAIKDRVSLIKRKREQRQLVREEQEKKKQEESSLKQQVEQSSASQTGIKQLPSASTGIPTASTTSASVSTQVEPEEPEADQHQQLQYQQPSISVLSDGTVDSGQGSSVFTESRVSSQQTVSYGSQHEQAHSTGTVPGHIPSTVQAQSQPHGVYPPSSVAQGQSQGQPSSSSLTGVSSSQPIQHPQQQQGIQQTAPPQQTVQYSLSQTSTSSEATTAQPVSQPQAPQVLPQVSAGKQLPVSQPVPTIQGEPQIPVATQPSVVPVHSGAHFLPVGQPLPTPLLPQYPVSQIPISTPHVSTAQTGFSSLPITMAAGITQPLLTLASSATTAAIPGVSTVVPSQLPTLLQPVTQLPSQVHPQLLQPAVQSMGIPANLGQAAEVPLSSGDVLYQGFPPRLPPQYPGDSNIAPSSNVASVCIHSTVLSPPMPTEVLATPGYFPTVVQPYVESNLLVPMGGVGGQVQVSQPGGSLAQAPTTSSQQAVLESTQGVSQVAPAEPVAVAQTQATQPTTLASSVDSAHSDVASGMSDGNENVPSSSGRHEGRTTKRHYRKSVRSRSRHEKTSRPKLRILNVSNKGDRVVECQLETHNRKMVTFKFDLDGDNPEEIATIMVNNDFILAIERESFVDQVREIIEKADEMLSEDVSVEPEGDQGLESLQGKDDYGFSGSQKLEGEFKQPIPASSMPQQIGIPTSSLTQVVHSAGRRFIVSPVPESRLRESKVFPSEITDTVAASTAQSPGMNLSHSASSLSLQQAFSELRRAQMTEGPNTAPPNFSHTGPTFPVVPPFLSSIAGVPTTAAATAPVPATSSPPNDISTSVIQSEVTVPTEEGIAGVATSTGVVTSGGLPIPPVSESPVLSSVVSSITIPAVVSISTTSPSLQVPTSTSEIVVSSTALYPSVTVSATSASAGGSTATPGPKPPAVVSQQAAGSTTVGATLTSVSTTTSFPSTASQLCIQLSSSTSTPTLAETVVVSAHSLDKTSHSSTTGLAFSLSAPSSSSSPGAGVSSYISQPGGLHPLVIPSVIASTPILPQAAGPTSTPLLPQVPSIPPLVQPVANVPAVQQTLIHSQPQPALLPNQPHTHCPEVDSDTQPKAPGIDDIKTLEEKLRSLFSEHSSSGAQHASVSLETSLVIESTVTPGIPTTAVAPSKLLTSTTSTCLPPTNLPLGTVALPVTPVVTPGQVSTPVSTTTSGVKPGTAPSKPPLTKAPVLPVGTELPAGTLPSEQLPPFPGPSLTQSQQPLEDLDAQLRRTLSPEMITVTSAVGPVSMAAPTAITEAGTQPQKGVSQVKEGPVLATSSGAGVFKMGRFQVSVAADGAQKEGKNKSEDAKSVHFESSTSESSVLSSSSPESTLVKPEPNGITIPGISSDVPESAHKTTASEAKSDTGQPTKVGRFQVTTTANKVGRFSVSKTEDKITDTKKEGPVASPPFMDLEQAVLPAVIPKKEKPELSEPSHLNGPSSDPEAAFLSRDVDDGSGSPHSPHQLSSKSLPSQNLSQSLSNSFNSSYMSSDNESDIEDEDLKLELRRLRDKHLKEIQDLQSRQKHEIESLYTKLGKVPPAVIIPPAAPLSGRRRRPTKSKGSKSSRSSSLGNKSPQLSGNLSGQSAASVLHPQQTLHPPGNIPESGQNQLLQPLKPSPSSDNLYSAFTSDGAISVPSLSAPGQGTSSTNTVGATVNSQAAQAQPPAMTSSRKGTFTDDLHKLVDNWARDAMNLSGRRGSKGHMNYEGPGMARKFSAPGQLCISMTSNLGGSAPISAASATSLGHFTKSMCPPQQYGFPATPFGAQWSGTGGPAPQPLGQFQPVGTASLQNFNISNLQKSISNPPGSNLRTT
Phosphatidylinositol 3-kinase catalytic subunit type 3 (Homo sapiens), sequence (Q8NEB9 whole entry): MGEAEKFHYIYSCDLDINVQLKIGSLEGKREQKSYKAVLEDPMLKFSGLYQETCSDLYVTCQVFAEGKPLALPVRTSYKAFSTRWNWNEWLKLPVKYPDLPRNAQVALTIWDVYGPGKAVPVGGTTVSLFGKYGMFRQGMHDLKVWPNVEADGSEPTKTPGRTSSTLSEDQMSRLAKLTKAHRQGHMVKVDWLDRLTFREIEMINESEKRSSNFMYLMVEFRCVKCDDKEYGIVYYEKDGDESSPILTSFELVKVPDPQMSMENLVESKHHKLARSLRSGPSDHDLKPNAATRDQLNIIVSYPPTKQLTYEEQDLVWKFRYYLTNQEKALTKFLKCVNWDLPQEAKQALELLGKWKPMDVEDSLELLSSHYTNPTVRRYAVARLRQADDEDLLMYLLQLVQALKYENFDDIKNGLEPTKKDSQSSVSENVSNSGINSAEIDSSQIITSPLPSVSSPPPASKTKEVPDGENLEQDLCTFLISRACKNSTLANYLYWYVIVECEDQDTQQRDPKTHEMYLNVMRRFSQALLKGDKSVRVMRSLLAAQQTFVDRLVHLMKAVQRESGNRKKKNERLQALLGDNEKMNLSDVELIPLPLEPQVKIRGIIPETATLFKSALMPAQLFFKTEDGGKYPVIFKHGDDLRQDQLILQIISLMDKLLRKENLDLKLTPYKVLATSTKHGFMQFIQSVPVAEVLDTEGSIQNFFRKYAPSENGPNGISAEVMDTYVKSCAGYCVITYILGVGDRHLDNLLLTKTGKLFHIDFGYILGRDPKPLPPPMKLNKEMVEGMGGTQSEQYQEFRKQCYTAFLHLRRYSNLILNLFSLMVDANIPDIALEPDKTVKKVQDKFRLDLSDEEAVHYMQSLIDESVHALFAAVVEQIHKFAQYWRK
Serine/threonine-protein kinase Nek7 (Homo sapiens), sequence (Q8TDX7 whole entry, looked up): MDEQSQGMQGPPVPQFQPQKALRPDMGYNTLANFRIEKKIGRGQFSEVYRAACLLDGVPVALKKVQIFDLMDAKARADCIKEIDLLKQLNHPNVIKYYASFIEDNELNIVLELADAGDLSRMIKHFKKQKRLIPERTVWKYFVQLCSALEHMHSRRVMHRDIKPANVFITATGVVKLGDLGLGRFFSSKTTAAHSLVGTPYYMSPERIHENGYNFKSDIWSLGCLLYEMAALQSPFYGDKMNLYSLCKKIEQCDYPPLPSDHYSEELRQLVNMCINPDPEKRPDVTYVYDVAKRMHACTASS

## CCN1CCN(Cc2ccc(NC(=O)c3ccc(C)c(Oc4ccnc5[nH]ccc45)c3)cc2C(F)(F)F)CC1
[1]
  inhibition: -9.9%
[2]
  inhibition: 40.5%
[3]
  inhibition: 45.2%
[4]
  inhibition: 7.8%
[5]
  inhibition: 3.2%
[6]
  inhibition: 11.4%
[7]
  inhibition: -3%
[8]
  inhibition: 47.1%
[9]
  inhibition: -3.7%

## CCN1CCN(Cc2ccc(NC(=O)c3ccc(C)c(/C=C/c4cnc5[nH]ccc5c4OC)c3)cc2C(F)(F)F)CC1
[1]
  inhibition: -8.7%
[2]
  inhibition: 35.1%
[3]
  inhibition: 19.4%
[4]
  inhibition: 10.7%
[5]
  inhibition: -5.8%
[6]
  inhibition: 15.3%
[7]
  inhibition: 7.9%
[8]
  inhibition: 2.9%
[9]
  inhibition: 1.5%
